pKd: −log10 of the molar value. Active and inactive are the calls of the source. The calls are words filed in the database; no cut-off is given here.
Tests used:
[1] = tested on: Tyrosine-protein kinase ABL1 (Homo sapiens), P00519 [F317I]; experiment: Inhibition of phosphorylated ABL1 F317I mutant (unknown origin) assessed as remaining activity at 1 uM by Kinome scan method relative to control
[2] = molecular target: Bone morphogenetic protein receptor type-2 (Homo sapiens) (UniProt Q13873); experiment: Inhibition of BMPR2 (unknown origin) assessed as remaining activity at 1 uM by Kinome scan method relative to control
Procedure, shortened: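 Active-site-dependent competition-binding (KINOMEscan) panel of 468 kinases, test compound at 1 μM (from a 10 mM DMSO stock). Read-out is ctrl% = (test signal − positive control signal)/(negative control signal − positive control signal) × 100. DMSO is the negative control (100%) and a control compound is the positive control (0%). Lower ctrl% means tighter binding.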

[3] = molecular target: Serine/threonine-protein kinase Chk2 (Homo sapiens) (UniProt O96017); experiment: Inhibition of CHEK2 (unknown origin) assessed as remaining activity at 1 uM by Kinome scan method relative to control
Sequence of Serine/threonine-protein kinase Chk2 (Homo sapiens) (O96017 whole entry): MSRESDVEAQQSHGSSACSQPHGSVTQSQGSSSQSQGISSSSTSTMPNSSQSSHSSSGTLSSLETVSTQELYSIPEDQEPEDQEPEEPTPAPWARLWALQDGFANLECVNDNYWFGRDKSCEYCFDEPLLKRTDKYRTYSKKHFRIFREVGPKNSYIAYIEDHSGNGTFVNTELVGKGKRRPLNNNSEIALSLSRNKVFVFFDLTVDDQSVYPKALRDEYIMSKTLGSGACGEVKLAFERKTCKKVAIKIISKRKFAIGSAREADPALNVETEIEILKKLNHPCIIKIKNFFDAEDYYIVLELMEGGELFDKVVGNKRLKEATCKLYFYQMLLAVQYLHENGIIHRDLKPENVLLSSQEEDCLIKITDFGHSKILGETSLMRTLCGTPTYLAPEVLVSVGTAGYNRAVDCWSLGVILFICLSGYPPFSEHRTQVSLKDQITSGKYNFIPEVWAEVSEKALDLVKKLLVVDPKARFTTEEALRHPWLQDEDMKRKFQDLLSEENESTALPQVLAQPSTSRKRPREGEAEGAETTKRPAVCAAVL
Procedure, shortened: (§1)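 Active-site-dependent competition-binding profiling (KINOMEscan) at 1 μM against a 468-kinase panel; compound supplied from a 10 mM DMSO stock. Read-out is ctrl% = (test signal − positive control signal)/(negative control signal − positive control signal) × 100. DMSO is the negative control (100%) and a control compound the positive control (0%). Lower ctrl% means tighter binding.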

[4] = molecular target: Citron Rho-interacting kinase (Homo sapiens) (UniProt O14578); experiment: Inhibition of CIT (unknown origin) assessed as remaining activity at 1 uM by Kinome scan method relative to control; procedure, shortened: as §1
[5] = molecular target: Macrophage colony-stimulating factor 1 receptor (Homo sapiens) (UniProt P07333); experiment: Inhibition of CSF1R-autoinhibited (unknown origin) assessed as remaining activity at 1 uM by Kinome scan method relative to control; procedure, shortened: as §1
[6] = molecular target: Death-associated protein kinase 1 (Homo sapiens) (UniProt P53355); experiment: Inhibition of DAPK1 (unknown origin) assessed as remaining activity at 1 uM by Kinome scan method relative to control; procedure, shortened: as §1
[7] = molecular target: Serine/threonine-protein kinase DCLK1 (Homo sapiens) (UniProt O15075); experiment: Inhibition of DCAMKL1 (unknown origin) assessed as remaining activity at 1 uM by Kinome scan method relative to control
Procedure, shortened: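 Active-site-dependent competition-binding assay (KINOMEscan) across a 468-kinase panel, with the inhibitor tested at 1 μM from a 10 mM DMSO stock. Read-out is ctrl% = (test signal − positive control)/(negative control − positive control) × 100. DMSO is the negative control (100%) and a control compound the positive control (0%). Lower ctrl% means tighter binding.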

[8] = molecular target: Receptor tyrosine-protein kinase erbB-2 (Homo sapiens) (UniProt P04626); experiment: Inhibition of ERBB2 (unknown origin) assessed as remaining activity at 1 uM by Kinome scan method relative to control
[9] = tested on: Receptor-type tyrosine-protein kinase FLT3 (Homo sapiens), P36888 [D835Y]; experiment: Inhibition of FLT3 D835Y mutant (unknown origin) assessed as remaining activity at 1 uM by Kinome scan method relative to control
[10] = molecular target: Rhodopsin kinase GRK7 (Homo sapiens) (UniProt Q8WTQ7); experiment: Inhibition of GRK7 (unknown origin) assessed as remaining activity at 1 uM by Kinome scan method relative to control
Sequence of Rhodopsin kinase GRK7 (Homo sapiens) (Q8WTQ7 whole entry): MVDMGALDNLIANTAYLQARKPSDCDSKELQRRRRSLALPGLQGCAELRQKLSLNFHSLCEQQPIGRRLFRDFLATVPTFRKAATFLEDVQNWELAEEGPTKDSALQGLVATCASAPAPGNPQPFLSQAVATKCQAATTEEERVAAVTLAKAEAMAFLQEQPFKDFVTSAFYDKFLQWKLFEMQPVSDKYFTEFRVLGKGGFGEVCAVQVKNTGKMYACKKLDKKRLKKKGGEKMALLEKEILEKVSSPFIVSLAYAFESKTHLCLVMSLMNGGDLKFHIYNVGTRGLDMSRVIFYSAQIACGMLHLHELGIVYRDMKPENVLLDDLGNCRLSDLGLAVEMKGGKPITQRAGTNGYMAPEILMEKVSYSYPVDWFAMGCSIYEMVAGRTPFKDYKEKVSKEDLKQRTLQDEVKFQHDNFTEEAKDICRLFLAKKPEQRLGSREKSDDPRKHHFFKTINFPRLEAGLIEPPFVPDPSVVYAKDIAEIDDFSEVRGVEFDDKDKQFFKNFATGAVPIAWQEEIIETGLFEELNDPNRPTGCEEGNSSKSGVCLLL

[11] = molecular target: Homeodomain-interacting protein kinase 1 (Homo sapiens) (UniProt Q86Z02); experiment: Inhibition of HIPK1 (unknown origin) assessed as remaining activity at 1 uM by Kinome scan method relative to control
Sequence of Homeodomain-interacting protein kinase 1 (Homo sapiens) (Q86Z02 whole entry, looked up): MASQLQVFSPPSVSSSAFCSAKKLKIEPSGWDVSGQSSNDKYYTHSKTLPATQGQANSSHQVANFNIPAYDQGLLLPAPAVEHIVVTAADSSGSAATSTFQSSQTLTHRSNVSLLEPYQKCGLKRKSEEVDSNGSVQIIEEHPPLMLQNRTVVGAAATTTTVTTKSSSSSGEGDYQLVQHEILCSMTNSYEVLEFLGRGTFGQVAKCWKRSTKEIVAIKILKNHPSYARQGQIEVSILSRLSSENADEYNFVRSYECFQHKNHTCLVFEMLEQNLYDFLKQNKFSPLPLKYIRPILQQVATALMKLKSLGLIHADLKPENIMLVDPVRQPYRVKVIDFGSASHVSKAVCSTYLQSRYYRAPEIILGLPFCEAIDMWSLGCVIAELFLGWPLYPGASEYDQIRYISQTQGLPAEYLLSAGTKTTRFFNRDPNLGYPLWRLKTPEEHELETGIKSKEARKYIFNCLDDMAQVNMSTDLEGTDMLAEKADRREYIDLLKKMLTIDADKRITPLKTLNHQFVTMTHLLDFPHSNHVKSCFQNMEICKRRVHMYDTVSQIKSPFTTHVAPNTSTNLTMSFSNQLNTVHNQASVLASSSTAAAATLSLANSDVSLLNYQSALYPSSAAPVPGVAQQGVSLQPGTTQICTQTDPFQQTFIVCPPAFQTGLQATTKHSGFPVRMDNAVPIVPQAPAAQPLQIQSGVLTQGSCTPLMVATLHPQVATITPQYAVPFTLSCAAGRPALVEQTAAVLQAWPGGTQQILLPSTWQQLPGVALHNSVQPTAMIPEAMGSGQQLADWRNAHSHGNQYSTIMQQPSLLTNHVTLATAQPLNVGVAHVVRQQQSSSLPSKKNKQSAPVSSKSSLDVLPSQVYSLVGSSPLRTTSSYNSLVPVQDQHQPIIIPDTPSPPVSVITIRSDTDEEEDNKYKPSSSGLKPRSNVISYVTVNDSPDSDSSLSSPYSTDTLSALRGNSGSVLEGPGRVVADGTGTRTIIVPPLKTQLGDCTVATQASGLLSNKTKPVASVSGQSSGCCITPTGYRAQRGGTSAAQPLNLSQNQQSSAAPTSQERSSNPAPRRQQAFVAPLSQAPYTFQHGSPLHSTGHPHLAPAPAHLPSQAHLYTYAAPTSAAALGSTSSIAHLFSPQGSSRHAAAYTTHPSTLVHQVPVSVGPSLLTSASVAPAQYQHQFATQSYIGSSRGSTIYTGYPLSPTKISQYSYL

[12] = molecular target: Inhibitor of nuclear factor kappa-B kinase subunit beta (Homo sapiens) (UniProt O14920); experiment: Inhibition of IKK-beta (unknown origin) assessed as remaining activity at 1 uM by Kinome scan method relative to control
Sequence of Inhibitor of nuclear factor kappa-B kinase subunit beta (Homo sapiens) (O14920 whole entry): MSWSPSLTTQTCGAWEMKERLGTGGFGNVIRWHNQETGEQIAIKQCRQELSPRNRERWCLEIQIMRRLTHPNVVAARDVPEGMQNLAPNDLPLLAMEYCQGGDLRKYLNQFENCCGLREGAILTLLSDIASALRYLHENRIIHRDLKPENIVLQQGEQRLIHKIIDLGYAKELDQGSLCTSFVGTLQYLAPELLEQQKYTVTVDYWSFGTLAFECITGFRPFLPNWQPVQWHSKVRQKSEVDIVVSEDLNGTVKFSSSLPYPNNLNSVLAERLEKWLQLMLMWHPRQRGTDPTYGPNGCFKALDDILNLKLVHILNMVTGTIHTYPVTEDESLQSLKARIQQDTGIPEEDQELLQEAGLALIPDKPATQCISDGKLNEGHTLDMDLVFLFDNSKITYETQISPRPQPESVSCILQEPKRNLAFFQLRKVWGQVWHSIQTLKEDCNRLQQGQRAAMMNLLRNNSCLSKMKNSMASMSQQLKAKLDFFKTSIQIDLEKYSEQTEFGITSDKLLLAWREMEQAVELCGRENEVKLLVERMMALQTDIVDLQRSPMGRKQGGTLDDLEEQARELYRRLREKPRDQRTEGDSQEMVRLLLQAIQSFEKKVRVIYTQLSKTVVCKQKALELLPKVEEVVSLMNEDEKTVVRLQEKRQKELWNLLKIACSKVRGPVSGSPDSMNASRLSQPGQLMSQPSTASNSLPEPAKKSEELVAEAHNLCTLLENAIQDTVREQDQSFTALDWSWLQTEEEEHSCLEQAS

[13] = molecular target: Tyrosine-protein kinase Lck (Homo sapiens) (UniProt P06239); experiment: Inhibition of LCK (unknown origin) assessed as remaining activity at 1 uM by Kinome scan method relative to control
[14] = molecular target: Serine/threonine-protein kinase Nek9 (Homo sapiens) (UniProt Q8TD19); experiment: Inhibition of NEK9 (unknown origin) assessed as remaining activity at 1 uM by Kinome scan method relative to control
[15] = molecular target: Protein-tyrosine kinase 2-beta (Homo sapiens) (UniProt Q14289); experiment: Inhibition of PYK2 (unknown origin) assessed as remaining activity at 1 uM by Kinome scan method relative to control
Sequence of Protein-tyrosine kinase 2-beta (Homo sapiens) (Q14289 whole entry, looked up, the tested form may be a part): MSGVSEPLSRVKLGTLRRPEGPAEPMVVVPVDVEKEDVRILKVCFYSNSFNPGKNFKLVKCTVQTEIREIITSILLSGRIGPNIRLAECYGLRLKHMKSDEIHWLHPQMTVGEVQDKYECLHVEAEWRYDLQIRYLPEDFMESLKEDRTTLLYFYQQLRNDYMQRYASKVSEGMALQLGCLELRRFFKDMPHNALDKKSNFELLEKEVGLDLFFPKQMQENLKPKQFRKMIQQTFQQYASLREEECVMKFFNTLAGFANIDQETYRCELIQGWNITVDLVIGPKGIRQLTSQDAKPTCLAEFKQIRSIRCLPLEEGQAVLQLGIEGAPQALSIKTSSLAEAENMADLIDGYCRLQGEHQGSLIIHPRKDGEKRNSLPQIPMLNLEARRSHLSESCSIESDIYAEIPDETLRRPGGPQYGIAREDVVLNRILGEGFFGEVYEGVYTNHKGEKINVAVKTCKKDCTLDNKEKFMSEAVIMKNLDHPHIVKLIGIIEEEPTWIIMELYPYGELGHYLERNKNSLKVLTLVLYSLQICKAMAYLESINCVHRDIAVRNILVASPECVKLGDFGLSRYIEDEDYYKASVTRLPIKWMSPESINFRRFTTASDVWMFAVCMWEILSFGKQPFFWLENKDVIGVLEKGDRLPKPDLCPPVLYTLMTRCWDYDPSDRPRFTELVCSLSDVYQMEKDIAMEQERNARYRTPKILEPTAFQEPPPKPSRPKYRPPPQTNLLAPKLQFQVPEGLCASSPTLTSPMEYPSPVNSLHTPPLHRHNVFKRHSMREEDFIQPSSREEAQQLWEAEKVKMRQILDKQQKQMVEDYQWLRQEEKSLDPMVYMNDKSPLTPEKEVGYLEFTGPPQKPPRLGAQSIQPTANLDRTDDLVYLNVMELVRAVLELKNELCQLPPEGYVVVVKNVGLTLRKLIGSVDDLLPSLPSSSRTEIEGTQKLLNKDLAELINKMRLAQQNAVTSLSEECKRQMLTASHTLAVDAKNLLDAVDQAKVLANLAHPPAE

[16] = molecular target: Ribosomal protein S6 kinase alpha-1 (Homo sapiens) (UniProt Q15418); experiment: Inhibition of N-terminal kinase domain RSK1 (unknown origin) assessed as remaining activity at 1 uM by Kinome scan method relative to control
[17] = molecular target: Serine/threonine-protein kinase SIK2 (Homo sapiens) (UniProt Q9H0K1); experiment: Inhibition of SIK2 (unknown origin) assessed as remaining activity at 1 uM by Kinome scan method relative to control
Sequence of Serine/threonine-protein kinase SIK2 (Homo sapiens) (Q9H0K1 whole entry, looked up): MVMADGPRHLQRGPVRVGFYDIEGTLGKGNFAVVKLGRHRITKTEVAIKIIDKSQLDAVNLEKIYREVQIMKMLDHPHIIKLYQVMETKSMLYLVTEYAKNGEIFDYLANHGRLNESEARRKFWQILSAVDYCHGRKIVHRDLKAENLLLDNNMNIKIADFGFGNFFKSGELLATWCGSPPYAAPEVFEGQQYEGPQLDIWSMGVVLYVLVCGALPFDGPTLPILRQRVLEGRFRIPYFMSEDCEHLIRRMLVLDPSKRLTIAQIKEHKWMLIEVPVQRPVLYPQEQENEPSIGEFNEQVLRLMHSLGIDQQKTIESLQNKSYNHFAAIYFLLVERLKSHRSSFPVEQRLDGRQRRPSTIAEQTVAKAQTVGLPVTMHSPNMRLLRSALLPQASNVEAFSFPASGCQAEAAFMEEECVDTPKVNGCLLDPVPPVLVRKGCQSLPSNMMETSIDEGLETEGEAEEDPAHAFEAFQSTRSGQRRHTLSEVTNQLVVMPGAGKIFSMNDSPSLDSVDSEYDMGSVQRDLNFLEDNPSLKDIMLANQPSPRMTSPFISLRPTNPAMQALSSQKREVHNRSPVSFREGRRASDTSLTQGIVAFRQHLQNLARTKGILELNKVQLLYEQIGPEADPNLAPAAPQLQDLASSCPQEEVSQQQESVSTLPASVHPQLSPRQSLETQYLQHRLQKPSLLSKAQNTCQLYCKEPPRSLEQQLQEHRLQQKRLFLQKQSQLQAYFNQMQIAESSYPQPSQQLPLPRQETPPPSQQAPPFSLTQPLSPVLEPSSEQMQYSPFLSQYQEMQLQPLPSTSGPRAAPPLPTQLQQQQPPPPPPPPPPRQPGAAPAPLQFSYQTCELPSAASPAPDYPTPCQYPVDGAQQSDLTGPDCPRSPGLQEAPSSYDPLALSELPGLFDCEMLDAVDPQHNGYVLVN

[18] = molecular target: Dual specificity protein kinase TTK (Homo sapiens) (UniProt P33981); experiment: Inhibition of TTK (unknown origin) assessed as remaining activity at 1 uM by Kinome scan method relative to control
[19] = molecular target: Serine/threonine-protein kinase ULK1 (Homo sapiens) (UniProt O75385); experiment: Inhibition of ULK1 (unknown origin) assessed as remaining activity at 1 uM by Kinome scan method relative to control
[20] = molecular target: Tyrosine-protein kinase ABL1 (Homo sapiens, UniProt P00519, M351T); experiment: Binding affinity to phosphorylated ABL1 M351T mutant (unknown origin) assessed as dissociation constant
[21] = MRT (0 to infinity) in male Sprague-Dawley rat at 10 mg/kg, po measured for 24 hrs by LC-MS/MS analysis; format: ADME, organism-based; conditions: in vivo
[22] = Acute toxicity in wild-type mouse assessed as bromodeoxyuridine positive cells at 1 mg/kg,ip administrated daily for 2 months and after 2 weeks drug withdrawal by H and E staining based immunohistochemical analysis; format: organism-based; conditions: in vivo, 1460 h
Procedure, shortened: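 Wild-type mice dosed 1 mg/kg i.p. daily for 2 months (vehicle 0.1% citric acid aqueous solution with 20% Kolliphor HS 15), or dosed and then withdrawn 2 weeks. Liver sections given H&E and IHC for CK19 and BrdU; positive cells counted, n = 3; means ± SD, Student's t test.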

[23] = Acute toxicity in wild-type mouse assessed as increase in Ki67-positive cells at 1 mg/kg,ip administrated twice daily for 1 to 7 days by Ki67 staining; format: organism-based, Liver; conditions: in vivo, time 1-7 day
Procedure, shortened: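 Wild-type mice were dosed once a day before two-thirds partial hepatectomy, then given vehicle or 1 mg/kg i.p. twice per day. Ki67-positive cells were counted in liver sections over postoperative days 1 to 7, n = 5; means ± SD, Student's t test.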

[24] = tested on: Mus musculus; experiment: Anti-colitis activity against DSS-induced mouse assessed as high BrdU incorporation at 1 mg/kg, ip administrated daily for 8 days by IHC staining; format: functional, organism-based; conditions: Colon, time 8.0 day
Procedure, shortened: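 Wild-type mice received oral DSS for 7 days with vehicle or 1 mg/kg daily. Colon sections were stained by IHC for YAP, BrdU and Ki67, and positive cells were quantified per animal. Means ± SD, n = 10, Student's t test.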

[25] = tested on: Mus musculus; experiment: Protection against duct ligation-induced mouse assessed as low dead cells at 1 mg/kg, ip administration daily for 10 days by TUNEL staining; format: functional, organism-based; conditions: Liver, time 10.0 day

CN1C(=O)c2sccc2N(C)c2nc(Nc3ccc(S(N)(=O)=O)cc3)ncc21
Activity [1]: 39% | Activity [2]: 100% | Activity [3]: 100% | Activity [4]: 96% | Activity [5]: 87% | Activity [6]: 91% | Activity [7]: 8.3% | Activity [8]: 100% | Activity [9]: 86% | Activity [10]: 74% | Activity [11]: 91% | Activity [12]: 100% | Activity [13]: 100% | Activity [14]: 94% | Activity [15]: 98% | Activity [16]: 91% | Activity [17]: 100% | Activity [18]: 99% | Activity [19]: 21% | pKd [20]: 7.38 | MRT inf [21]: 7.34 h | Activity [22]: Non-Toxic | Activity [23]: Non-Toxic | Activity [24]: Active | Activity [25]: Active

From ChEMBL document CHEMBL5705905, “Pharmacological targeting of kinases MST1 and MST2 augments tissue repair and regeneration” (Sci Transl Med, 2016)
